Compound activity deposited in PubChem BioAssay by several laboratories.
TRPC4 block – TRPC4 (mouse) channel inhibition; B-score at 10 µM; HEK293 TRPC4beta/mu-opioid, DAMGO-evoked Fluo4 calcium flux; active compounds read low; 0.39% of 300,000 active;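 active = B-score over 3 SD under the library average, no early fluorescence shift, positive overall ratio signal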
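Assay system: TRPC4beta/mu-opioid receptor HEK293 cell line; compound dosing: single concentration per test compound; detection: Fluo4 Ca2+ flux fluorescence; evaluation: per-well B score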
TRPC6 act – activators of mouse TRPC6 channel | 0.13% of 310,000 active | HEK293-TRPC6 membrane potential dye fluorescence; active compounds read high | B-score at 10 µM | Q61143;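 active = B-score of the integrated fluorescence ratio above library mean plus 3 SD, and starting fluorescence ratio within library mean plus 5 SD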;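 also: higher score means more depolarization so channel activation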
DNA FID counter – fluorescent intercalator displacement, NS3 helicase counter-screen; DNA fluorescent intercalator displacement, fluorescence; inhibition, % at 7.9 µM; 0.17% of 290,000 active; in the data active = inhibition above about 37%;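 also: higher means more ethidium bromide displaced from hairpin DNA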
TRPC4 PAM – TRPC4 (mouse) allosteric potentiation. Q9QUQ5. HEK293 TRPC4beta/mu-opioid, DAMGO EC20, Fluo-4 Ca2+ flux; active compounds read high. B-score at 10 µM. 0.42% of 310,000 active. AID 2227;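 active = B-score of calcium response area above 5 SD of library B-scores, with initial fluorescence ratio within 5 SD of library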
TRPC6 inhibitor – blocks the mouse TRPC6 cation channel | Q61143 | HEK293-TRPC6, membrane potential dye, ACh-evoked depolarization; active compounds read low | B-score at 10 µM | 1.1% of 310,000 active | AID 2553;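 active = B-score under library mean minus 3 SD, initial fluorescence not abnormally high, positive integrated signal ratio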;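 also: B-score derived from integrated fluorescence ratio over the kinetic read; more negative B-score means stronger inhibition of depolarization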
TRPC4 agonist – opens the mouse TRPC4 cation channel | Q9QUQ5 | HEK293 TRPC4beta/mu-opioid, Fluo4 calcium fluorescence; active compounds read high | AID 2237 | B-score at 10 µM | 0.49% of 310,000 active;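 active = B-score above 5 SD of library B-scores, and initial fluorescence ratio not above library mean plus 5 SD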;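 also: positive B-score marks a calcium rise read as TRPC4 activation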
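Assay system: HEK293 stable line with TRPC4beta plus mu-opioid receptor; schedule: 45 min room-temperature Fluo4 loading, 110 s read; technique: kinetic Fluo4 calcium fluorescence; evaluation: integrated baseline-normalised fluorescence ratio, converted to per-well B score; controls: buffer (low) and maximal DAMGO (high)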
Numbers stand for hits; 0 = inactive; - = no result shown. The list is not random: actives were taken first. Their share in the collection is about 2.3%.

SMILES	TRPC4 block	TRPC6 act	DNA FID counter	TRPC4 PAM	TRPC6 inhibitor	TRPC4 agonist
CC(C)COc1ccc(CN=C(N)N=C(N)N)cc1Cl	0	0	0	0	0	50
c1ccc2c(NCCCN3CCOCC3)c3ccccc3nc2c1	-	-	0	-	-	-
CN(C)C(CNC(=S)Nc1ccccc1Cl)c1cccnc1 (configuration not stated)	0	0	0	0	0	104
Cc1cccc(C(=O)Nc2ccc(S(=O)(=O)N3CCOCC3)cc2C)c1	0	0	0	0	0	0
CC1(C)CC(NC(=O)c2cc(COc3cccc(C(F)(F)F)c3)on2)CCO1 (configuration not stated)	-6	0	0	0	0	0
Clc1cccc(-c2nc(NCCN3CCOCC3)c3ccccc3n2)c1	0	0	0	0	0	0
Cc1ccc(SCC(=O)Nc2ccc3c(c2)C(=O)N(C)C3=O)cc1	0	0	0	0	0	0
CCN1CCN(c2c(Cl)cccc2NC(=O)c2ccco2)CC1	0	0	0	0	0	65
O=C(CNCC1CCCCC1)Nc1ccc(OC(F)(F)F)cc1	0	0	0	0	0	43
O=C(N/N=C/c1ccccc1F)NC1CCCCC1	0	0	0	21	0	177
CCN(CC)CCNC(=O)CCc1c(C)nc2c(c(C)nn2-c2ccc(C)cc2)c1C	0	0	0	0	0	0
CN(CC(=O)NNC(=O)Cc1ccccc1F)S(=O)(=O)c1ccc(Cl)cc1	0	0	-	0	0	0
COc1cc(S(=O)(=O)N2CCC(N3CCCCC3)CC2)ccc1-n1cnnn1	0	0	0	17	0	0
COc1ccc(OC(=O)CCc2c[nH]c3ccccc23)cc1	0	0	0	0	0	0
CCOC(=O)C1(CCOc2ccccc2)CCN(Cc2cccc(OC)c2)CC1	0	0	0	0	0	0
O=[N+]([O-])c1ccccc1S(=O)(=O)N1CCCCC1	0	0	0	0	0	0
COc1ccc(CCNC(=O)C2CC=CCC2C(=O)O)cc1 (configuration not stated)	0	0	0	12	0	0
Clc1cc(/C=N\NC2=NCCN2)cc(Cl)n1	0	0	-	18	0	0
O=C(NC(=S)NCc1ccco1)c1ccccc1[N+](=O)[O-]	0	0	0	0	0	0
Cc1ccc2nc(-c3ccccn3)c(NC3CCCC3)n2c1	-6	0	0	0	0	0
CCn1ccnc1CNC(=O)c1ccc2oc(CCCc3ccccc3)nc2c1	-6	0	0	0	0	0
CCCCN(CC)CCCNC(=O)c1cc2cc3ccc(C)cc3nc2o1	0	0	0	16	0	0
CCOC(=O)C1(CCOc2ccccc2)CCN(Cc2ccc(-n3cccn3)cc2)CC1	-7	0	0	0	0	0
COc1ccc(-n2cc(CN(C)CCO)c(-c3cccc(F)c3)n2)cc1	0	0	0	0	0	0
CCOc1ccc(NS(=O)(=O)c2ccc3c(c2)CCN3C(C)=O)cc1	0	0	0	0	0	0
SMILES	TRPC4 block	TRPC6 act	DNA FID counter	TRPC4 PAM	TRPC6 inhibitor	TRPC4 agonist
CN(C)CCCOC(=O)c1sc2ccccc2c1Cl	0	0	0	0	0	0
Cc1ccc2c(c1)N(C(=O)CCC(=O)NCc1ccccc1)CC(C)O2 (configuration not stated)	0	0	0	0	0	0
O=C(CSc1nnc(C2CC2)n1CC1CCCO1)Nc1ccccc1Cl (configuration not stated)	0	0	0	0	0	0
O=C1CN(C(=O)c2ccc(Br)o2)C(c2ccccc2)c2cc(Br)ccc2N1 (configuration not stated)	0	0	0	13	0	0
CN(C)C(CNC(=S)Nc1cccc(Cl)c1)c1cccnc1 (configuration not stated)	0	0	0	0	0	93
Cc1csc(/C(=N/OC(=O)c2ccco2)C(N)=O)n1	0	0	0	10	0	0
